Measured values: ChEMBL document CHEMBL2417481, “Regioselective synthesis of 6-substituted-2-amino-5-bromo-4(3H)-pyrimidinones and evaluation of their antiviral activity” (Eur J Med Chem, 2013)

Experiments:
[1] = Cytotoxicity against african green monkey Vero cells assessed as morphological changes; format: cell-based; conditions: chlorocebus sabaeus
[2] = Cytotoxicity against human HEL cells assessed as morphological changes; format: cell-based
[3] = system: Human alphaherpesvirus 2; assay: Antiviral activity against Herpes simplex virus-2 G infected in human HEL cells assessed as reduction in virus-induced cytopathogenicity; format: functional, organism-based; conditions: Human alphaherpesvirus 2, strain G
Procedure, shortened: (§1)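 Confluent cell monolayers (Vero, HeLa, HEL or MDCK, as named in each line) were infected with 100 CCID50 of virus while exposed to a range of compound concentrations. Cytopathicity was scored once it was complete in untreated infected controls.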

[4] = system: Coxsackievirus B4; assay: Antiviral activity against Coxsackievirus B4 infected in african green monkey Vero cells assessed as reduction in virus-induced cytopathogenicity; format: functional, organism-based; conditions: Enterovirus B; procedure, shortened: as §1
[5] = system: Human alphaherpesvirus 1; assay: Antiviral activity against Herpes simplex virus-1 KOS infected in human HEL cells assessed as reduction in virus-induced cytopathogenicity; format: functional, organism-based; conditions: Human alphaherpesvirus 1, KOS; procedure, shortened: as §1
[6] = system: Coxsackievirus B4; assay: Antiviral activity against Coxsackievirus B4 infected in human HeLa cells assessed as reduction in virus-induced cytopathogenicity; format: functional, organism-based; conditions: Enterovirus B; procedure, shortened: as §1
[7] = system: Human alphaherpesvirus 3; assay: Antiviral activity against thymidine kinase positive Varicella-zoster virus OKA infected in human HEL cells assessed as reduction in virus plaque formation; format: functional, cell-based, Human herpesvirus 3 strain Oka vaccine; conditions: Human alphaherpesvirus 3, OKA
Procedure, shortened: (§2)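 Confluent HEL fibroblast cultures received 20 PFU of VZV together with varying compound concentrations. Plaque formation was read when it reached completion in untreated virus controls.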

[8] = system: Influenza B virus; assay: Antiviral activity against Influenza B virus infected in MDCK cells assessed as reduction in virus-induced cytopathogenicity; format: functional, organism-based; procedure, shortened: as §1
[9] = Cytotoxicity against human HeLa cells assessed as morphological changes; format: cell-based
[10] = system: Cytomegalovirus; assay: Antiviral activity against Cytomegalovirus AD-169 infected in human HEL cells assessed as reduction in virus plaque formation; format: functional, organism-based; conditions: Human betaherpesvirus 5, AD-169, HEL
Procedure, shortened: (§3)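 Confluent HEL fibroblasts were inoculated with 100 PFU of CMV at graded compound concentrations. Plaques were counted once formation was complete in untreated infected controls.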

[11] = system: Cytomegalovirus; assay: Antiviral activity against Cytomegalovirus Davis infected in human HEL cells assessed as reduction in virus plaque formation; format: functional, organism-based; conditions: Human betaherpesvirus 5, Davis; procedure, shortened: as §3
[12] = system: Human alphaherpesvirus 1; assay: Antiviral activity against thymidine kinase negative […] Herpes simplex virus-1 KOS infected in human HEL cells assessed as reduction in virus-induced cytopathogenicity; format: functional, organism-based; conditions: Human alphaherpesvirus 1, KOS; procedure, shortened: as §1
[13] = system: Vesicular stomatitis virus; assay: Antiviral activity against Vesicular stomatitis virus infected in human HEL cells assessed as reduction in virus-induced cytopathogenicity; format: functional, organism-based; procedure, shortened: as §1
[14] = Cytotoxicity against cat CRFK cells assessed as cell viability by MTS assay; format: cell-based, Felis catus
[15] = system: Influenza A virus; assay: Antiviral activity against Influenza A virus H1N1 infected in MDCK cells assessed as reduction in virus-induced cytopathogenicity; format: functional, organism-based; procedure, shortened: as §1
[16] = system: Mammalian orthoreovirus 1; assay: Antiviral activity against Reovirus-1 infected in african green monkey Vero cells assessed as reduction in virus-induced cytopathogenicity; format: functional, organism-based; conditions: Mammalian orthoreovirus 1, Vero
Procedure, shortened: (§4)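 Confluent Vero monolayers in 96-well plates were inoculated with 100 CCID50 of virus together with varying compound concentrations. Cytopathicity was scored once it was complete in untreated virus-infected control cultures.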

[17] = system: Sindbis virus; assay: Antiviral activity against Sindbis virus infected in african green monkey Vero cells assessed as reduction in virus-induced cytopathogenicity; format: functional, organism-based; procedure, shortened: as §1
[18] = system: Human respirovirus 3; assay: Antiviral activity against Parainfluenza virus 3 infected in african green monkey Vero cells assessed as reduction in virus-induced cytopathogenicity; format: functional, organism-based; conditions: Human respirovirus 3, Vero; procedure, shortened: as §4
[19] = system: Influenza A virus; assay: Antiviral activity against Influenza A virus […] infected in MDCK cells assessed as reduction in virus-induced cytopathogenicity; format: functional, organism-based; procedure, shortened: as §1
[20] = Cytotoxicity against MDCK cells assessed as morphological changes; format: cell-based, Canis lupus familiaris; conditions: dog
[21] = system: Vesicular stomatitis virus; assay: Antiviral activity against Vesicular stomatitis virus infected in human HeLa cells assessed as reduction in virus-induced cytopathogenicity; format: functional, organism-based; procedure, shortened: as §1
[22] = system: Respiratory syncytial virus; assay: Antiviral activity against Respiratory syncytial virus Long infected in human HeLa cells assessed as reduction in virus-induced cytopathogenicity; format: functional, organism-based; procedure, shortened: as §1
[23] = system: Feline coronavirus; assay: Antiviral activity against Feline coronavirus infected in cat CRFK cells assessed as inhibition of virus-induced cytopathic effect by MTS assay; format: functional, organism-based; conditions: Alphacoronavirus 1, CRFK
[24] = system: Punta Toro virus; assay: Antiviral activity against Punta Toro virus infected in african green monkey Vero cells assessed as reduction in virus-induced cytopathogenicity; format: functional, organism-based; procedure, shortened: as §1
[25] = system: Felid alphaherpesvirus 1; assay: Antiviral activity against Feline Herpes virus infected in cat CRFK cells assessed as inhibition of virus-induced cytopathic effect by MTS assay; format: functional, organism-based; conditions: Felid alphaherpesvirus 1, CRFK
[26] = system: Human alphaherpesvirus 3; assay: Antiviral activity against thymidine kinase negative Varicella-zoster virus 07-1 infected in human HEL cells assessed as reduction in the virus plaque formation; format: functional, organism-based; conditions: Human alphaherpesvirus 3, 07-1, HEL; procedure, shortened: as §2

SMILES | MCC [1] [µM] | MCC [2] [µM] | EC50 [3] [µM] | EC50 [4] [µM] | EC50 [5] [µM] | EC50 [6] [µM] | EC50 [7] [µM] | EC50 [8] [µM] | MCC [9] [µM] | EC50 [10] [µM] | EC50 [11] [µM] | EC50 [12] [µM] | EC50 [13] [µM] | EC50 [15] [µM] | EC50 [16] [µM] | EC50 [17] [µM] | EC50 [19] [µM] | MCC [20] [µM] | EC50 [22] [µM] | EC50 [24] [µM] | other results
CCCCc1nc(N)[nH]c(=O)c1Br | > 100 | ≥ 100 | > 100 | > 100 | > 100 | > 20 | > 20 | > 100 | 100 | > 20 | > 20 | > 100 | > 100 | > 100 | > 100 | > 100 | > 100 | > 100 | > 20 | > 100 | MCC [14]: > 100 µM; EC50 [18]: > 100 µM; EC50 [21]: 10 µM; EC50 [23]: > 100 µM; EC50 [25]: > 100 µM; EC50 [26]: > 20 µM
Nc1nc(CC(O)c2ccc(Cl)cc2)c(Br)c(=O)[nH]1 (stereo not drawn) | > 100 | > 100 | > 100 | > 100 | > 100 | > 100 | 100 | > 100 | > 100 | 100 | 100 | > 100 | > 100 | > 100 | > 100 | > 100 | > 100 | > 100 | > 100 | > 100 | MCC [14]: > 100 µM; EC50 [18]: > 100 µM; EC50 [21]: 45 µM; EC50 [23]: > 100 µM; EC50 [25]: > 100 µM; EC50 [26]: 100 µM
CCCCCc1nc(N)[nH]c(=O)c1Br | > 100 | > 20 | > 100 | > 100 | > 100 | > 4 | > 4 | > 100 | 20 | > 4 | > 4 | > 100 | > 100 | > 100 | > 100 | > 100 | > 100 | > 100 | > 4 | > 100 | MCC [14]: > 100 µM; EC50 [18]: > 100 µM; EC50 [21]: 2 µM; EC50 [23]: > 100 µM; EC50 [25]: > 100 µM; EC50 [26]: > 4 µM
Nc1nc(CCc2ccccc2)c(Br)c(=O)[nH]1 | > 100 | > 100 | > 100 | > 100 | > 100 | > 100 | > 100 | > 100 | > 100 | > 100 | > 100 | > 100 | > 100 | > 100 | > 100 | > 100 | > 100 | > 100 | > 100 | > 100 | MCC [14]: > 100 µM; EC50 [18]: > 100 µM; EC50 [21]: > 100 µM; EC50 [23]: > 100 µM; EC50 [25]: > 100 µM; EC50 [26]: > 100 µM
O=c1[nH]c(=O)n([C@H]2C[C@H](O)[C@@H](CO)O2)cc1/C=C/Br [BRIVUDINE] | – | > 250 | – | – | 0.4 | – | 0.02 | – | – | – | – | > 250 | > 250 | – | – | – | – | – | – | – | EC50 [26]: 33 µM
Nc1ncnc2c1ncn2C[C@H](O)CO [(S)-DHPA] | > 250 | – | – | > 250 | – | > 250 | – | – | > 250 | – | – | – | – | – | > 250 | > 250 | – | – | > 250 | > 250 | EC50 [18]: > 250 µM; EC50 [21]: > 250 µM
NC12CC3CC(CC(C3)C1)C2 [AMANTADINE] | – | – | – | – | – | – | – | > 200 | – | – | – | – | – | 140 | – | – | 0.8 | > 200 | – | – | –
Nc1nc2c(ncn2COCCO)c(=O)[nH]1 [ACYCLOVIR] | – | > 250 | – | – | – | – | – | – | – | – | – | – | > 250 | – | – | – | – | – | – | – | –
Nc1ccn(C[C@@H](CO)OCP(=O)(O)O)c(=O)n1 [CIDOFOVIR] | – | > 250 | – | – | – | – | – | – | – | 3.1 | 0.51 | – | > 250 | – | – | – | – | – | – | – | –
NC(=O)c1ncn([C@@H]2O[C@H](CO)[C@@H](O)[C@H]2O)n1 [RIBAVIRIN] | > 250 | – | – | > 250 | – | 22 | – | 8.3 | > 250 | – | – | – | – | 9.6 | > 250 | > 250 | 7.2 | > 100 | 5 | 112 | –
Nc1nc2c(ncn2COC(CO)CO)c(=O)[nH]1 [GANCICLOVIR] | – | > 100 | 0.9 | – | > 100 | – | – | – | > 100 | 3.1 | 0.38 | – | – | – | – | – | – | – | – | – | MCC [14]: > 100 µM; EC50 [23]: > 100 µM; EC50 [25]: 0.9 µM
CC(N)C12CC3CC(CC(C3)C1)C2 (stereo not drawn) [RIMANTADINE] | – | – | – | – | – | – | – | > 200 | – | – | – | – | – | – | – | – | – | > 200 | – | – | –
